Reference: ChEMBL document CHEMBL1156261, “Evaluation of substituted N,N'-diarylsulfonamides as activators of the tumor cell specific M2 isoform of pyruvate kinase” (J Med Chem, 2010)
Activity calls are given as the source filed them. No rule for the calls is given here.

Experiments:
[1] = target: Pyruvate kinase PKLR (Homo sapiens) (UniProt P30613); test: Activation of PKL assessed as ATP product formation by luminescent pyruvate kinase-luciferase coupled assay relative to control; set-up: concentration or dose not given beside the values
Pyruvate kinase PKLR (Homo sapiens), sequence (P30613 whole entry, looked up): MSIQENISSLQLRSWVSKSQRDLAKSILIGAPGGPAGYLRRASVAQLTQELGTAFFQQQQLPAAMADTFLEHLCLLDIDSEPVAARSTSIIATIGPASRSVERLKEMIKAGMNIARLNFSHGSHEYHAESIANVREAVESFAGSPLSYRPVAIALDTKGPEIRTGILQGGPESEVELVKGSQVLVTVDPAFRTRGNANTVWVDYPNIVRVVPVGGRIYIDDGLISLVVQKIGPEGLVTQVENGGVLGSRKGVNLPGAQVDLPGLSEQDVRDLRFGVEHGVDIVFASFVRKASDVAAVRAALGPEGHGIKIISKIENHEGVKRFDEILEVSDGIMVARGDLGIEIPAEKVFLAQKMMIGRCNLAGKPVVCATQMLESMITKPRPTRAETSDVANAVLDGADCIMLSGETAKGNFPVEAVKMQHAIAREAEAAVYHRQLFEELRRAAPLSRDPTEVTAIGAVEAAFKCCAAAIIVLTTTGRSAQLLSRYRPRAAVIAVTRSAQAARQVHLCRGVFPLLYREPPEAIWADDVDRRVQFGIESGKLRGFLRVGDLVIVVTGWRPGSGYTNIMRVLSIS
Procedure, shortened: (§1)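 Luciferase-coupled ATP production assay run as for PKM2: imidazole pH 7.2 buffer with KCl, MgCl2, Tween 20 and BSA, 0.1 mM ADP, 0.5 mM PEP, 1 h at r.t., Kinase-Glo luminescence. Enzyme final concentrations were PKM1 1 nM, PKL 0.1 nM, PKR 0.1 nM. % activation normalized to DMSO (neutral) and no-enzyme controls.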

Pyruvate kinase PKM [2] = target: T1, Pyruvate kinase PKM (Homo sapiens, UniProt P14618); test: Activation of PKM2 assessed as ATP product formation at 57 uM by luminescent pyruvate kinase-luciferase coupled assay relative to fructose-1,6-bis-phosphate
T1 sequence (P14618 2-531 limits assumed): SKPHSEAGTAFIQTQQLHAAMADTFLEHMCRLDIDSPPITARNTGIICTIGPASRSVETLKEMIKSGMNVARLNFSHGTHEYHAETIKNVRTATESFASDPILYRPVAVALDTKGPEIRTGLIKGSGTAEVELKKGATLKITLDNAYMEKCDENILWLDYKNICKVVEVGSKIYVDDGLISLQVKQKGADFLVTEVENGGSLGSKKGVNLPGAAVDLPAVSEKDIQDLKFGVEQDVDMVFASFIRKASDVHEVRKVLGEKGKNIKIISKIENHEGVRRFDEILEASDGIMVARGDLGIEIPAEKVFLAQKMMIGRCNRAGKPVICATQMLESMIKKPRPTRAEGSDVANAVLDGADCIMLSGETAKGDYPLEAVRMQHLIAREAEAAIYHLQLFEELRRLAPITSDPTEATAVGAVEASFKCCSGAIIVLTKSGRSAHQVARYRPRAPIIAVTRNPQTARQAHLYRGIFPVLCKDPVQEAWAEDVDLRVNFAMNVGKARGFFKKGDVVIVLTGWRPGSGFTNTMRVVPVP
Procedure, shortened: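 Recombinant human PKM2 (0.1 nM final) in 50 mM imidazole pH 7.2, 50 mM KCl, 7 mM MgCl2, 0.01% Tween 20, 0.05% BSA; 0.1 mM ADP, 0.5 mM PEP; 1 h at r.t., then Kinase-Glo luciferase read of ATP formed. Activation % = (c−n)/(n−i)×100 against DMSO and no-enzyme controls; 100% ≈ 2-fold over basal signal. Max response taken at 57 μM; three separate experiments.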

Pyruvate kinase PKM [3] = target: T1, Pyruvate kinase PKM; test: Activation of PKM1 assessed as pyruvate formation by fluorescent pyruvate kinase-lactate dehydrogenase coupled assay
[4] = target: Pyruvate kinase PKLR (Homo sapiens) (UniProt P30613); test: Activation of PKL assessed as pyruvate formation by fluorescent pyruvate kinase-lactate dehydrogenase coupled assay relative to control; set-up: concentration or dose not given beside the values
[5] = target: Pyruvate kinase PKLR (Homo sapiens) (UniProt P30613); test: Activation of PKR assessed as pyruvate formation by fluorescent pyruvate kinase-lactate dehydrogenase coupled assay relative to control; set-up: concentration or dose not given beside the values
Pyruvate kinase PKM [6] = target: T1, Pyruvate kinase PKM; test: Activation of PKM1 assessed as ATP product formation by luminescent pyruvate kinase-luciferase coupled assay; procedure, shortened: as §1
[7] = target: Pyruvate kinase PKLR (Homo sapiens) (UniProt P30613); test: Activation of PKR assessed as ATP product formation by luminescent pyruvate kinase-luciferase coupled assay relative to control; set-up: concentration or dose not given beside the values; procedure, shortened: as §1

Structure (SMILES)	Activity [1] [%]	Activity (Pyruvate kinase PKM [2]) [%]	Activity (Pyruvate kinase PKM [3])	Activity [4] [%]	Activity [5] [%]	Activity (Pyruvate kinase PKM [6])	Activity [7] [%]
O=S(=O)(N[C@H]1CC[C@H](NS(=O)(=O)c2c(F)cccc2F)CC1)c1ccc2c(c1)OCCO2	< 30	90.8	inactive	< 30	< 30	inactive	< 30
O=S(=O)(c1ccc2c(c1)OCCO2)N1CCN(S(=O)(=O)c2ccccn2)CC1	< 30	103	inactive	< 30	< 30	inactive	< 30
O=S(=O)(c1ccc2c(c1)OCCCO2)N1CCN(S(=O)(=O)c2c(F)cccc2F)CC1	< 30	100	inactive	< 30	< 30	inactive	< 30
Cn1ccc2cc(S(=O)(=O)N3CCN(S(=O)(=O)c4c(F)cccc4F)CC3)ccc21	< 30	91.1	inactive	< 30	< 30	inactive	< 30
O=S(=O)(c1c(F)cccc1F)N1CCN(S(=O)(=O)c2c(F)cccc2F)CC1	< 30	74.3	inactive	< 30	< 30	inactive	< 30
COc1cccc(S(=O)(=O)N2CCN(S(=O)(=O)c3ccc4c(c3)OCCO4)CC2)c1	< 30	90	inactive	< 30	< 30	inactive	< 30
O=S(=O)(c1ccc2c(c1)OCCO2)N1CCN(S(=O)(=O)c2cc(F)c(F)cc2F)CC1	< 30	105	inactive	< 30	< 30	inactive	< 30
CC1(C)CCc2cc(S(=O)(=O)N3CCN(S(=O)(=O)c4c(F)cccc4F)CC3)ccc2O1	< 30	119	inactive	< 30	< 30	inactive	< 30
O=C1CN(S(=O)(=O)c2ccc3c(c2)OCCO3)CCN1S(=O)(=O)c1c(F)cccc1F	< 30	96.9	inactive	< 30	< 30	inactive	< 30
O=S(=O)(NCCCCCNS(=O)(=O)c1c(F)cccc1F)c1ccc2c(c1)OCCO2	< 30	114	inactive	< 30	< 30	inactive	< 30
O=S(=O)(c1ccc(F)cc1)N1CCN(S(=O)(=O)c2ccc3c(c2)OCCO3)CC1	< 30		inactive	< 30	< 30	inactive	< 30
O=S(=O)(c1ccc2c(c1)OCCO2)C1CCN(S(=O)(=O)c2c(F)cccc2F)CC1	< 30	110	inactive	< 30	< 30	inactive	< 30
O=S(=O)(NCCCNS(=O)(=O)c1c(F)cccc1F)c1ccc2c(c1)OCCO2	< 30	106	inactive	< 30	< 30	inactive	< 30
COc1ccc(S(=O)(=O)N2CCN(S(=O)(=O)c3c(F)cccc3F)CC2)cc1	< 30	102	inactive	< 30	< 30	inactive	< 30
O=S(=O)(c1ccc(Cl)cc1)N1CCN(S(=O)(=O)c2ccc3c(c2)OCCO3)CC1	< 30		inactive	< 30	< 30	inactive	< 30
C[C@H]1CN(S(=O)(=O)c2c(F)cccc2F)CCN1S(=O)(=O)c1ccc2c(c1)OCCO2	< 30	109	inactive	< 30	< 30	inactive	< 30
